HKDC1 inh – HKDC1 hexokinase inhibitors, primary screen, biochemical, fluorescence, uHTS; inhibition, % at 20 µM; 340,000 compounds, 0.16% hits; recombinant HKDC1, G6PDH/diaphorase resazurin coupled fluorescence; AID 493160, 2011;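 active = inhibition above about 35% when tested at 20 µM, limit read from the data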;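 note: plate controls were DMSO wells with enzyme for no effect and DMSO wells lacking enzyme for full effect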
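Test system: HK5 enzyme. Quantity: 5 µg/mL HK5 final. Reagent: glucose and ATP substrates. Schedule: 90 min reaction incubation at room temperature, dark. Technique: resazurin-to-resorufin fluorescence via G6PDH and diaphorase coupling, 525/613 nm. Control set: DMSO wells with and without enzyme mix.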
SUMO1 PPI mod – modulators of SUMO1 protein-protein interactions, primary screen, biochemical, uHTS | Small ubiquitin-related modifier 1 (Homo sapiens), P63165 | SUMO1 binding to a labelled peptide, TR-FRET, 1 h | inhibition, % at 20 µM | 360,000 compounds, 0.33% hits; in the data active = inhibition above about 37%
Target sequence (P63165 whole entry, looked up): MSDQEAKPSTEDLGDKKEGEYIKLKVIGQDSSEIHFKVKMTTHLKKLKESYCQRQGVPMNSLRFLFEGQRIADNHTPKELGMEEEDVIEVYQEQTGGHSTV
DNMT1 inh – human DNMT1 methyltransferase inhibitors, primary screen, biochemical, molecular beacon, fluorescence, HinP1I cleavage, uHTS; 360,000 compounds, 0.83% hits; inhibition (reported as % activation of signal), % at 10 µM; AID 588458, 2011; DNA (cytosine-5)-methyltransferase 1 (Homo sapiens), P26358; in the data active = inhibition above about 50%
LMPTP inh – LMPTP phosphatase inhibitors, primary screen, biochemical, fluorescence intensity, uHTS; Low molecular weight phosphotyrosine protein phosphatase (Homo sapiens), P24666; recombinant LMPTP-A, OMFP fluorogenic substrate; inhibition, % at 20 µM; 360,000 compounds, 0.22% hits; AID 651560, 2012;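 active = compounds that cut the enzyme signal by at least half of the control window in the single-dose screen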;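 note: plate controls were DMSO wells with enzyme plus substrate for no effect and substrate without enzyme for full effect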
Target sequence (P24666 whole entry, looked up): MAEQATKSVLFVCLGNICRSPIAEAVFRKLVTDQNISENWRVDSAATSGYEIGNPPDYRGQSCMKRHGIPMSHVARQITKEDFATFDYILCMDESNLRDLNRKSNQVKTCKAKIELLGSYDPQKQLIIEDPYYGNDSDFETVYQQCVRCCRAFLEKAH
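Test system: LMPTP-A, protein tyrosine phosphatase of low molecular weight; Input: 0.625 nM enzyme; Incubation: 50 min dark incubation at room temperature; Signal: endpoint fluorescence intensity from OMFP dephosphorylation; Read-out basis: % inhibition versus control wells.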
STEP inh – STEP phosphatase inhibitors, primary screen, biochemical, fluorescence intensity, uHTS; Tyrosine-protein phosphatase non-receptor type 5 (Homo sapiens), P54829; recombinant STEP, OMFP fluorogenic substrate; inhibition, % at 20 µM; 360,000 compounds, 0.25% hits; AID 588621, 2011;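 active = inhibition at 20 µM, scaled per plate between control wells, above about 37%, limit read from the data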;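 note: 0% = DMSO with enzyme and substrate and 100% = substrate only without enzyme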
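Assay system: isolated STEP enzyme. Buffer or medium: pH 6.0 Bis-Tris with DTT and Tween 20. Also added: fluorogenic phosphatase substrate OMFP at 25 µM final. Dosing: 20 µM, 1% DMSO. Timing: 20 min reaction, room temperature, in the dark. Measured by: fluorescence intensity, excitation 480 nm, emission 540 nm. Evaluation: normalized % inhibition.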
Scp1 inh – Scp-1 phosphatase inhibitors, primary screen, biochemical, colorimetric, uHTS; Carboxy-terminal domain RNA polymerase II polypeptide A small phosphatase 1 (Homo …; Recombinant Scp1, phosphopeptide, malachite green phosphate absorbance; inhibition, % at 20 µM; 340,000 compounds, 0.88% hits;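 active = inhibition above about 50% at 20 µM, limit read from the data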;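 note: plate controls were DMSO wells with enzyme for no effect and wells lacking enzyme for full effect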
Target sequence (Q9GZU7 76-261 limits assumed): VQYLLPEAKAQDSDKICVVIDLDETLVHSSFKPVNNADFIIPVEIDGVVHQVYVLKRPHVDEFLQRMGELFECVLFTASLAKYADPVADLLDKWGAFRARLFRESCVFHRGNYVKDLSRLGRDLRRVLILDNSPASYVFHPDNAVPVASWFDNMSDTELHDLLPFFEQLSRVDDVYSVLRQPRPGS
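Material – SCP-1 phosphatase catalytic domain, residues 76-261 · Buffer or medium – Acidic Tris acetate buffer with magnesium and detergent · Also added – Phospho 17-mer peptide substrate · Compound – single 20 µM dose, 1% DMSO · Times – 45 min room-temperature reaction, 5 min colour, 30 min stabiliser · Technique – Phosphate-binding colour reagent, absorbance read at 630 nm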
Beacon interf DR – spectral interference with molecular beacon fluorescence, dose response, artefact control for DNMT1 inhibitor project, biochemical, fluorescent molecular beacon. spectral interference counter-screen. 200 tested, under 10 active. IC50, µM. shares compounds with DNMT1 inh
DNMT1 inh conf – DNMT1 methyltransferase inhibitor retest, confirmation, biochemical, molecular beacon, fluorescence, single concentration; inhibition, % at 10 µM; DNMT1 molecular beacon HinP1I cleavage; 2,300 compounds, 8% hits; shares compounds with DNMT1 inh;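 active = average inhibition of at least 30% in the single-concentration confirmation test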
DNMT1 interf – shows spectral interference in the DNMT1 beacon assay | DNMT1 molecular beacon spectral interference counterscreen, fluorescence 485/520 | 2,300 compounds, 1% hits | activation (fluorescence interference), % at 10 µM | shares compounds with DNMT1 inh;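 active = activation of at least 30% at 10 µM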;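 note: DNMT1 catalytic domain with a HinP1I cleavage step and a FAM/dabcyl DNA beacon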
STEP conf – STEP phosphatase inhibitor hit confirmation, biochemical, fluorescence intensity, single concentration; shares compounds with STEP inh; recombinant STEP, OMFP fluorogenic substrate; inhibition, % at 20 µM; 520 compounds, 32% hits; AID 623866, 2012;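 note: 0% = enzyme with substrate plus DMSO and 100% = substrate without enzyme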
Numbers without * were called inactive; x = no result shown. Shown are actives, neighbours in structure and some others; about 1.8% of the full set was active somewhere. Unless noted, the rule behind the calls is not given here.

SMILES	HKDC1 inh	SUMO1 PPI mod	DNMT1 inh	LMPTP inh	STEP inh	Scp1 inh	DNMT1 inh conf	DNMT1 interf	STEP conf	others
COc1ccc(Nc2nc(=O)c3cc([N+](=O)[O-])ccc3s2)cc1	5.7	-7.3	64.8*	80.0*	42.6*	1.3	0.6	-6.1	-3.5
CC1(C)CC(N2CCCC2)=CC(=[N+]2CCCCCC2)C1	-11.2	0.5	2.2	-0.9	-0.3	19.4	x	x	x
Cc1ccc(NC(=O)COC(=O)Cn2c(C)csc2=O)c([N+](=O)[O-])c1	-3.6	-20.3	50.9*	1.8	-0.6	-2.7	5.3	1.7	x
CSc1ccc(C=NNc2ccc(S(=O)(=O)Nc3ccccc3C(=O)O)cc2[N+](=O)[O-])cc1	10.7	95.9*	86.3*	91.3*	44.5*	4.6	54.6*	-8.3	59.3*	Beacon interf DR=>99
COC(=O)C1=C(CS(=O)(=O)c2ccc(Cl)cc2)NC(=O)NC1c1ccc(O)cc1 (stereo not drawn)	3.6	-3.4	27.3	-0.7	92.6*	8.4	x	x	0.5
C=CCn1c(NC(=O)c2ccccc2Cl)c(C#N)c2nc3ccccc3nc21	11.9	53.0*	63.9*	11.8	4.2	-7.2	-1.2	-3.6	x
CC(C)NC(=O)OCc1c(COC(=O)NC(C)C)c([N+](=O)[O-])n2c1CCC2	x	-20.1	-3.5	0.2	-4.2	x	x	x	x
COc1ccc(OC)c(S(=O)(=O)N2CCC(C(=O)NCCc3ccccc3)CC2)c1	-6.9	-1.7	1.7	-0.6	-0.6	-2.6	x	x	x
O=c1cc(-c2ccccc2)nc2nc(-c3ccco3)[nH]n12	10.5	53.6*	103.7*	51.2*	86.3*	-0.5	-2.4	3.9	0.3
CCCC[C@@H]1CNC(=O)C(=O)N1CC1CCCCC1	x	2.0	x	-1.1	x	x	x	x	x
COc1cc(NC(=S)N2CCCCC2C)cc(OC)c1OC (stereo not drawn)	-1.6	3.6	1.5	-1.0	4.4	1.7	x	x	x
O=C(N/N=C/c1ccc(Br)s1)c1ccc([N+](=O)[O-])cc1	10.3	-3.5	78.9*	80.2*	69.0*	-4.7	-0.8	-1.9	-8.3
Nc1ccc2nc(CCc3ccccc3)[nH]c2c1	-4.7	-4.0	-20.1	0.0	-3.9	-9.8	x	x	x
Cc1ccc2oc(-c3cccc(NC(=O)Cc4cccs4)c3)nc2c1	-0.6	-4.1	13.3	-1.0	15.5	-1.1	x	x	x
Clc1ccc(-c2nc(NCCCN3CCOCC3)c3ccccc3n2)cc1	-5.3	5.3	13.6	42.0	-0.6	2.3	x	x	x
O=C(/C=C/c1ccccc1Cl)N1CCN(c2ncccn2)CC1	10.1	-6.7	6.8	-1.0	67.6*	-1.2	x	x	-4.4
COc1cc(CNCc2ccc(OC)cc2OC)cc(OC)c1	5.0	-2.3	-0.3	-2.2	1.4	-3.5	x	x	x
C=CCN=C1N[C@@H](c2ccccc2)C(C(=O)OC)=C(C)N1CCOC	-4.8	4.4	3.4	-1.2	-0.7	18.7	x	x	x
Cc1cc(-c2n[nH]c(=S)n2/N=C/c2ccc(Cl)c([N+](=O)[O-])c2)n[nH]1	2.4	-1.2	12.1	-1.7	-3.4	0.3	x	x	x
O=C1C2CCCCN2C(=O)N1CCCCN1CCN(c2cccc(C(F)(F)F)c2)CC1 (stereo not drawn)	-2.2	1.2	0.1	-2.3	-2.0	23.0	x	x	x
O=C1[C@@H]2[C@@H]3C[C@@H]([C@H]4ON=C(c5ccc(Cl)cc5)[C@@H]34)[C@@H]2C(=O)N1c1ccc2c(c1)OCO2	-2.7	-0.6	-6.1	0.2	46.5*	-7.1	x	x	-4.1
COc1ccc(C(=O)NC2CCCN(Cc3ccc(Cl)cc3)C2)c(OC)c1 (stereo not drawn)	1.6	2.8	-3.1	1.0	-0.6	-4.7	x	x	x
O=C(NCC1CCCO1)c1cc(-c2ccco2)nc2ccccc12 (stereo not drawn)	-0.7	-0.5	83.8*	4.1	4.5	44.3	18.9	1.7	x
CN(C)c1ccc(C(=S)N2CCN(Cc3ccccc3)CC2)cc1	-8.3	-0.6	-0.8	0.9	84.8*	-6.8	x	x	39.5*
Cc1cc(NS(=O)(=O)c2ccc(NC(=O)Cc3cccs3)cc2)no1	-10.3	1.6	4.8	1.6	-2.2	-6.5	x	x	x
SMILES	HKDC1 inh	SUMO1 PPI mod	DNMT1 inh	LMPTP inh	STEP inh	Scp1 inh	DNMT1 inh conf	DNMT1 interf	STEP conf	others
CC(=O)c1cccc(OCC(=O)N(C)CC(=O)NCc2ccco2)c1	9.0	16.8	96.5*	0.2	8.9	81.3*	52.5*	1.2	x	Beacon interf DR=>99
COC(=O)c1sc(NC(=O)/C=C/c2ccccc2Cl)nc1C	-3.7	30.0	61.9*	36.2	56.6*	46.5	2.6	0.2	0.6
CSc1cccc(NC(=O)CCc2ccccc2)c1	4.2	3.6	3.7	-0.2	6.6	-9.9	x	x	x
O=C(NNC(=O)C1CCCCC1)c1ccco1	-7.7	1.6	-0.9	-0.7	6.1	-4.2	x	x	x
CC(C)Cn1c(N)c(C(=O)COC(=O)c2cc(-c3ccccc3)nc3ccccc23)c(=O)n(C)c1=O	0.5	-28.9	-15.6	5.4	0.3	3.5	x	x	x
Cc1ccccc1N1CCN(C(=S)c2ccc(-c3cccc([N+](=O)[O-])c3)o2)CC1	-4.1	-8.8	-3.0	2.7	44.3*	-2.2	x	x	25.9*
CC(C)OCCCNC(=S)Nc1ccc(S(N)(=O)=O)cc1	-2.5	1.6	2.1	-1.5	82.9*	-0.8	x	x	36.0*

Source: PubChem BioAssay (Sanford-Burnham Center for Chemical Genomics)
